The test system of experiment [1] is Staphylococcus aureus. Description: Upregulation of peptidase M23 protein expression in Staphylococcus aureus assessed as log2 of fold change in protein level measured after 2 hrs by LC-MS/MS analysis relative to control. Type of experiment: functional. In outline: (§1)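 S. aureus ATCC 25923 at OD600 0.6 exposed to compound or DMSO control for 2 h at 37°C, normalized to OD600 1.1 and PBS-washed. Cells were pressure-cycling lysed in 100 mM ammonium bicarbonate, and 50 μg protein was acetone-precipitated, reduced and alkylated, then Trypsin/Lys-C digested and C18-desalted. About 1 μg peptides went to LC-MS/MS. Label-free quantitation kept proteins present in all 3 samples, filtered at p <0.05.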

The subject of the next experiment is Enterococcus faecalis. Description: Antibacterial activity against vancomycin-resistant Enterococcus faecalis ATCC 51299 assessed as inhibition of bacterial growth incubated for 18 to 20 hrs by broth microdilution method. Type of experiment: functional. The following applies: time 18-20 hrs. In outline: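 Broth microdilution per CLSI. Enterococci were diluted to about 5×10^5 CFU/mL in TSB and incubated aerobically with serial dilutions of agent at 37 °C for 18–20 h. MIC was read visually as the lowest concentration with no visible growth.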
(In broth dilution the organism is exposed to a series of concentrations in liquid medium.)

The subject of experiment [2] is Staphylococcus aureus. Description: Downregulation of Nuc protein expression in Staphylococcus aureus assessed as log2 of fold change in protein level measured after 2 hrs by LC-MS/MS analysis relative to control. The experiment is classed as functional. In outline: (§2)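 S. aureus ATCC 25923 at OD600 0.6 was treated with compound or DMSO for 2 h at 37 °C, normalised to OD600 1.1, and washed in PBS. Cells were pressure-lysed in 100 mM ammonium bicarbonate, then acetone-precipitated, reduced with DTT, alkylated with iodoacetamide, and digested with trypsin/Lys-C. Peptides were desalted and run on LC-MS/MS. Label-free quantitation used proteins present in all 3 samples, filtered at p<0.05 against DMSO.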

For experiment [3], the system named is Staphylococcus aureus. Description: Downregulation of EsxA protein expression in Staphylococcus aureus assessed as log2 of fold change in protein level measured after 2 hrs by LC-MS/MS analysis relative to control. The experiment is classed as functional. In outline: as §2
Experiment [4] deals with Staphylococcus aureus. Description: Downregulation of SarR protein expression in Staphylococcus aureus assessed as log2 of fold change in protein level measured after 2 hrs by LC-MS/MS analysis relative to control. The experiment is classed as functional. In outline: as §2
Experiment [5] has as its system Staphylococcus aureus. Description: Downregulation of IlvA protein expression in Staphylococcus aureus assessed as log2 of fold change in protein level measured after 2 hrs by LC-MS/MS analysis relative to control. The experiment is classed as functional. In outline: as §2
Experiment [6] deals with Staphylococcus aureus. Description: Upregulation of TraG protein expression in Staphylococcus aureus assessed as log2 of fold change in protein level measured after 2 hrs by LC-MS/MS analysis relative to control. The experiment is classed as functional. In outline: as §1
Experiment [7] has as its system Staphylococcus aureus. Description: Upregulation of DefA protein expression in Staphylococcus aureus assessed as log2 of fold change in protein level measured after 2 hrs by LC-MS/MS analysis relative to control. The experiment is classed as functional. The method in brief:
as §1

The subject of experiment [8] is Staphylococcus aureus. Description: Upregulation of IsdI protein expression in Staphylococcus aureus assessed as log2 of fold change in protein level measured after 2 hrs by LC-MS/MS analysis relative to control. The experiment is classed as functional. The method in brief: as §1
Experiment [9] deals with Staphylococcus aureus. Description: Downregulation of PgsA gene expression in Staphylococcus aureus ATCC 25923 assessed as reduction in […] at 0.25 ug/ml incubated for 2 hrs by RT-PCR analysis. The following applies: dose 0.25 µg/ml. Type of experiment: functional. In outline:
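S. aureus ATCC 25923 at OD600 0.6 was treated in triplicate with 0.25 μg/mL compound or DMSO for 2 h at 37 °C and pelleted. Total RNA was analysed by real-time RT-PCR with pgsA primers, normalised to 16S rRNA. Significance was tested by Student's t-test.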

In experiment [10] the test system is Staphylococcus aureus. Description: Inhibition of Glc2-DAG in Staphylococcus aureus ATCC 25923 assessed as reduction in alpha-naphthol at 0.25 to 2 ug/ml measured after 5 hrs by thin layer chromatography. The following applies: dose 0.25-2 µg/ml. In outline: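 Cells were normalized to OD600 0.9 and washed in 0.1 M sodium acetate pH 4.7. Lipids were Bligh-Dyer extracted and dried under nitrogen, then run on TLC with α-naphthol/sulfuric acid staining. The stained band was identified as Glc2-DAG by MALDI-TOF.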

The next experiment relates to Mus musculus. Description: Acceleration of wound healing in methicillin-resistant Staphylococcus aureus USA300 infected Balb/c mouse model assessed as reduction in TNF-alpha level in skin wounds administered topically twice daily 2 days post infection and measured after 5 days post compound treatment. Type of experiment: functional, organism-based. The following applies: time 5.0 day. The method in brief:
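Mice had two 6-mm dorsal excisional wounds, each infected with 20 μL of 4.2×10^9 CFU/mL MRSA USA300 and covered with Tegaderm. Treatment began 2 days after infection (n=5 per group): 2% compound in petroleum jelly applied topically twice daily for 5 days. Right-wound homogenates in PBS were centrifuged, supernatants pooled per group, and protein normalised by BCA. Cytokines were measured by mouse cytokine array (pg/mL).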

The subject of experiment [11] is Staphylococcus aureus. Description: Upregulation of CHAP domain-containing protein expression in Staphylococcus aureus measured after 2 hrs by LC-MS/MS analysis. Type of experiment: functional. In outline:
as §1

Experiment [12] relates to Staphylococcus aureus. Description: Upregulation of heme uptake system protein IsdE expression in Staphylococcus aureus measured after 2 hrs by LC-MS/MS analysis. Type of experiment: functional. In outline:
as §1

Experiment [13] relates to Staphylococcus aureus. Description: Upregulation of siderophore biosynthesis protein SbnA expression in Staphylococcus aureus measured after 2 hrs by LC-MS/MS analysis. Type of experiment: functional. The method in brief: as §1
Experiment [14] deals with Staphylococcus aureus. Description: Upregulation of siderophore biosynthesis protein SbnF in Staphylococcus aureus measured after 2 hrs by LC-MS/MS analysis. The experiment is classed as functional. The method in brief:
as §1

Experiment [15] has as its system Staphylococcus aureus. Description: Upregulation of 30S ribosomal protein S20 expression in Staphylococcus aureus measured after 2 hrs by LC-MS/MS analysis. The experiment is classed as functional. In outline:
as §1

The subject of experiment [16] is Staphylococcus aureus. Description: Downregulation of oxidoreductase protein expression in Staphylococcus aureus measured after 2 hrs by LC-MS/MS analysis. The experiment is classed as functional. In outline:
as §1

Experiment [17] relates to Staphylococcus aureus. Description: Downregulation of nucleoside permease protein expression in Staphylococcus aureus measured after 2 hrs by LC-MS/MS analysis. Type of experiment: functional. In outline:
as §1

In experiment [18] the test system is Staphylococcus aureus. Description: Downregulation of hydrolase protein expression in Staphylococcus aureus measured after 2 hrs by LC-MS/MS analysis. The experiment is classed as functional. In outline: as §2
In experiment [19] the test system is Staphylococcus aureus. Description: Downregulation of ortho-poxovirus protein expression in Staphylococcus aureus measured after 2 hrs by LC-MS/MS analysis. Type of experiment: functional. In outline: as §1

Values after ≈ are worked out from the molar mass of the structure shown. Active and inactive are the calls of the source. No cut-off for these calls is given here.

A word on the MIC: it is the lowest concentration that inhibits growth of the organism. Regarding `CC1CC(C)CN(S(=O)(=O)c2ccc(C(=O)Nc3nnc(-c4ccc(C(F)(F)F)cc4)o3)cc2)C1` (stereo unspecified), the log2FC was 2 in the experiment with Staphylococcus aureus [1]; -5.1 with Staphylococcus aureus [2]; -2 in the experiment on Staphylococcus aureus [3]; -2 with Staphylococcus aureus [4]; -2 in the experiment with Staphylococcus aureus [5]; 2 with Staphylococcus aureus [6]. Moreover, the log2FC turned out to be 2 in the experiment with Staphylococcus aureus [7] and 3.2 in the experiment with Staphylococcus aureus [8]. For the same compound, the MIC in the experiment with Enterococcus faecalis stood at 0.25 µg/mL (≈ 0.492 µM). Moreover, the outcome in the experiment with Staphylococcus aureus [9], with Mus musculus, in the experiment with Staphylococcus aureus [11], with Staphylococcus aureus [12], in the experiment on Staphylococcus aureus [13] and with Staphylococcus aureus [14] was Active. Also, the outcome in the experiment with Staphylococcus aureus [15], with Staphylococcus aureus [16], in the experiment on Staphylococcus aureus [17], in the experiment with Staphylococcus aureus [18] and in the experiment with Staphylococcus aureus [19] was Active. In the experiment on Staphylococcus aureus [10], the inhibition result was “Active”.
